# Assay results published in ChEMBL document CHEMBL2046302, “Fused tricyclic indoles as S1P₁ agonists with robust efficacy in animal models of autoimmune disease” (Bioorg Med Chem Lett, 2012).
# Activity calls are given as the source filed them. The rule behind the calls is not given here.
# Tests used:
# Rattus norvegicus [1] = experiment: Immunosuppressant activity in collagen-induced Lewis rat arthritis model assessed as reduction in joint inflammation at 0.075 mg/kg, po qd; assay type: functional, organism-based; set-up: dose 0.075 mg/kg
# [2] = target: T1, Sphingosine 1-phosphate receptor 1 (Homo sapiens, UniProt P21453); experiment: Agonist activity against human S1P1 assessed as accumulation of cAMP by HTRF assay; assay type: functional
# How it was run: (§1)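 Agonist EC50 was read from a cAMP HTRF assay run on human, rat and mouse S1P1. Response was scaled against S1P, and values are the mean of three or more replicates.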
# [3] = target: Sphingosine 1-phosphate receptor 3 (Homo sapiens, UniProt Q99500); experiment: Agonist activity against human S1P3 by beta arrestin recruitment assay; assay type: functional
# How it was run: (§2)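 Agonist EC50 at human S1P1 through S1P5 was measured by β-arrestin recruitment. Values are the mean of three or more replicates.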
# [4] = Half life in mouse liver microsome; assay type: ADME; conditions: liver microsomes
# [5] = Volume of distribution at steady state in Sprague-Dawley rat at 2 mg/kg, iv and 3 mg/kg, po; assay type: ADME, organism-based; conditions: in vivo, read-out: Vdss
# How it was run: (§3)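 Male Sprague–Dawley rats received 2.0 mg/kg IV in 100% PEG400 and 3.0 mg/kg PO in 0.5% methyl cellulose. Clearance, Vss, terminal half-life, Cmax, AUClast and oral bioavailability were derived from plasma levels.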
# [6] = Cmax in Sprague-Dawley rat in Sprague-Dawley rat at 2 mg/kg, iv and 3 mg/kg, po; assay type: ADME, organism-based; conditions: in vivo; how it was run: as §3
# [7] = Clearance in Sprague-Dawley rat at 2 mg/kg, iv and 3 mg/kg, po; assay type: ADME, organism-based; conditions: in vivo; how it was run: as §3
# [8] = target: Sphingosine 1-phosphate receptor 5 (Homo sapiens, UniProt Q9H228); experiment: Agonist activity against human S1P5 by beta arrestin recruitment assay; assay type: functional; how it was run: as §2
# [9] = Half life in rat liver microsome; assay type: ADME; conditions: liver microsomes
# [10] = target: Sphingosine 1-phosphate receptor 2 (Homo sapiens, UniProt O95136); experiment: Agonist activity against human S1P2 by beta arrestin recruitment assay; assay type: functional; how it was run: as §2
# [11] = target: Sphingosine 1-phosphate receptor 1 (Rattus norvegicus, UniProt P48303); experiment: Agonist activity against rat S1P1 assessed as accumulation of cAMP by HTRF assay; assay type: functional; how it was run: as §1
# [12] = target: T1, Sphingosine 1-phosphate receptor 1; experiment: Agonist activity against human S1P1 by beta arrestin recruitment assay; assay type: functional; how it was run: as §2
# [13] = Oral bioavailability in Sprague-Dawley rat at 3 mg/kg; assay type: ADME, organism-based; conditions: in vivo; how it was run: as §3
# [14] = AUClast in Sprague-Dawley rat in Sprague-Dawley rat at 2 mg/kg, iv and 3 mg/kg, po; assay type: ADME, organism-based; conditions: plasma; how it was run: as §3
# [15] = Half life in human liver microsome; assay type: ADME; conditions: liver microsomes
# [16] = target: Sphingosine 1-phosphate receptor 1 (Mus musculus, UniProt O08530); experiment: Agonist activity against mouse S1P1 assessed as accumulation of cAMP by HTRF assay; assay type: functional; how it was run: as §1
# [17] = Terminal half life in Sprague-Dawley rat at 2 mg/kg, iv and 3 mg/kg, po; assay type: ADME, organism-based; conditions: in vivo, read-out: beta t1/2 (converted); how it was run: as §3
# [18] = target: T2, Sphingosine 1-phosphate receptor 4 (Homo sapiens, UniProt O95977); experiment: Agonist activity against human S1P4 by beta arrestin recruitment assay; assay type: functional; how it was run: as §2
# T2 sequence (O95977 whole entry): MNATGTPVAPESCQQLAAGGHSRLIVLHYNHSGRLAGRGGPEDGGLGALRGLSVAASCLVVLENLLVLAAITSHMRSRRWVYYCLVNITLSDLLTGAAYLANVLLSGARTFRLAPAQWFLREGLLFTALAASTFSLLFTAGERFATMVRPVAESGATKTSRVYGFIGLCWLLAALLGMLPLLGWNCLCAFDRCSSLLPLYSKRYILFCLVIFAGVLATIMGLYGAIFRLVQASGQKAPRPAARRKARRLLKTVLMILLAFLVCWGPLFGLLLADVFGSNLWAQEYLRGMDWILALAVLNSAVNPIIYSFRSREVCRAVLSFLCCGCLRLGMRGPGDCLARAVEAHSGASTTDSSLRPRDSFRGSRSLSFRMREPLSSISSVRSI
# Mus musculus [19] = experiment: Immunosuppressant activity in BALB/c mouse assessed as reduction in circulating lymphocyte at 6 mg/kg, po measured up to 24 hrs; assay type: functional, organism-based; set-up: dose 6 mg/kg
# How it was run: (§4)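 BALB/c mice were dosed orally as a suspension in 0.5% methyl cellulose, at 6 mg/kg or 1.0 mg/kg. Circulating lymphocytes were followed over time, with readings at 5 h and 24 h.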
# Mus musculus [20] = experiment: Immunosuppressant activity in BALB/c mouse assessed as reduction in circulating lymphocyte at 6 mg/kg, po measured after 5 hrs; assay type: functional, organism-based; set-up: dose 6 mg/kg; how it was run: as §4
# Mus musculus [21] = experiment: Immunosuppressant activity in BALB/c mouse assessed as reduction in circulating lymphocyte at 30 mg/kg, po measured at 24 hrs; assay type: functional, organism-based; set-up: dose 30 mg/kg
# Mus musculus [22] = experiment: Immunosuppressant activity in BALB/c mouse assessed as reduction in circulating lymphocyte at 1 mg/kg, po measured at 24 hrs; assay type: functional, organism-based; set-up: dose 1 mg/kg; how it was run: as §4
# Mus musculus [23] = experiment: Immunosuppressant activity in BALB/c mouse assessed as reduction in circulating lymphocyte at 1 mg/kg, po measured at 5 hrs; assay type: functional, organism-based; set-up: dose 1 mg/kg; how it was run: as §4
# Rattus norvegicus [24] = experiment: Immunosuppressant activity in collagen-induced Lewis rat arthritis model assessed as reduction in joint inflammation at 1 to 10 mg/kg, po qd; assay type: functional, organism-based
# Mus musculus [25] = experiment: Reduction T-cell mediated beta-cell destruction in cyclophosphamide-induced non-obese type 1 diabetes mouse model assessed as normalization of blood glucose at 3 to 10 mg/kg, po qd for 25 days; assay type: functional, organism-based
# How it was run: (§5)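 NOD mice were given cyclophosphamide i.p. on days 0 and 14 to accelerate diabetes onset. Oral dosing once daily in 0.5% methyl cellulose ran from day 0 to day 25. Animals with non-fasting blood glucose >250 mg/dL were scored diabetic.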
# Mus musculus [26] = experiment: Immunosuppressant activity in autoimmune encephalomyelitis C57B1/6 mouse model assessed as reduction in disease score at 10 mg/kg, po qd administered on day 3 post challenge; assay type: functional, organism-based; set-up: dose 10 mg/kg
# How it was run: (§6)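 Oral dosing once daily in 0.5% methylcellulose began on day 3. Signs of disease were monitored daily and graded on a 1–5 scale, from limp tail or hind-limb weakness (1) to death (5).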
# Mus musculus [27] = experiment: Reduction T-cell mediated beta-cell destruction in cyclophosphamide-induced non-obese type 1 diabetes mouse model assessed as normalization of blood glucose at 1 mg/kg, po qd for 25 days; assay type: functional, organism-based; set-up: dose 1 mg/kg; how it was run: as §5
# Rattus norvegicus [28] = experiment: Immunosuppressant activity in collagen-induced Lewis rat arthritis model assessed as reduction in joint inflammation at 1 mg/kg, po qd; assay type: functional, organism-based; set-up: dose 1 mg/kg
# Rattus norvegicus [29] = experiment: Toxicity in telemeterized Charles-River Sprague-Dawley rat assessed as reduction in heart rate at 3 mg/kg, po measured over 20 hrs; assay type: organism-based; set-up: dose 3 mg/kg, route oral; conditions: in vivo
# How it was run: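 Telemeterized Charles River Sprague–Dawley rats received 3 or 30 mg/kg orally as a suspension in 0.5% methyl cellulose, with vehicle-treated and positive-control groups. Heart rate was recorded hourly over 20 h.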
# Mus musculus [30] = experiment: Immunosuppressant activity in autoimmune encephalomyelitis C57B1/6 mouse model assessed as reduction in disease score at 1 mg/kg, po qd administered on day 3 post challenge; assay type: functional, organism-based; set-up: dose 1 mg/kg; how it was run: as §6
# Sphingosine 1-phosphate receptor 2, sequence (O95136 whole entry): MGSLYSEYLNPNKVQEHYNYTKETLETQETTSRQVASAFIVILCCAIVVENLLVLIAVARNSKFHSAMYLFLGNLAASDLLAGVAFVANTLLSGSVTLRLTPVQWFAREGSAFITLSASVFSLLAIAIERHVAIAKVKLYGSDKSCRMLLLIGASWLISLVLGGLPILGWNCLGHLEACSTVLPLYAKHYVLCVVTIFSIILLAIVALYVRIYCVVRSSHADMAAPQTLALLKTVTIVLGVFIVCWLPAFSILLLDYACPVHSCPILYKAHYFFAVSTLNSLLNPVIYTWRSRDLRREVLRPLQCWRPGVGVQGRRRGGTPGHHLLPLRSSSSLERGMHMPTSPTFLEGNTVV
# Sphingosine 1-phosphate receptor 1 (Rattus norvegicus, UniProt P48303), sequence (P48303 whole entry): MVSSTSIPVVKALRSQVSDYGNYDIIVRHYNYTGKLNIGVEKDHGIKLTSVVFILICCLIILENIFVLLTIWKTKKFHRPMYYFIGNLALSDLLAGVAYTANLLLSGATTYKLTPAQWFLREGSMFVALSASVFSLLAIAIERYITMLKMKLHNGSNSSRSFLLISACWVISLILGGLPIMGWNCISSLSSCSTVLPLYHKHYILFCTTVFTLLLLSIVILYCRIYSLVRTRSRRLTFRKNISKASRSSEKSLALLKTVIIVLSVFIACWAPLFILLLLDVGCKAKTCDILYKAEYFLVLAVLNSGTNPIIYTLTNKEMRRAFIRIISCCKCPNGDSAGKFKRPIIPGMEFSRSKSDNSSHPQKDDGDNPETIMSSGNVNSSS
# T1 sequence (P21453 whole entry): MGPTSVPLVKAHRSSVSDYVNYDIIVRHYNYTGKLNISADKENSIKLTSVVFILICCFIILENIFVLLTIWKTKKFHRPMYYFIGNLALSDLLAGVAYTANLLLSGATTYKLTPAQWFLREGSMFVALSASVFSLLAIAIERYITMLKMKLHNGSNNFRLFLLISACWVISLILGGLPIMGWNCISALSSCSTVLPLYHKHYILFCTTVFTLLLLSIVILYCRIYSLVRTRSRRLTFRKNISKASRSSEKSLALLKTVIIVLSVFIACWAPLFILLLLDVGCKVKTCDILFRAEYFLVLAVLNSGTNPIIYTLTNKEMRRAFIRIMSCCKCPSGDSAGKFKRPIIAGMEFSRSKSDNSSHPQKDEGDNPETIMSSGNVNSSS
# Sphingosine 1-phosphate receptor 3, sequence (Q99500 whole entry): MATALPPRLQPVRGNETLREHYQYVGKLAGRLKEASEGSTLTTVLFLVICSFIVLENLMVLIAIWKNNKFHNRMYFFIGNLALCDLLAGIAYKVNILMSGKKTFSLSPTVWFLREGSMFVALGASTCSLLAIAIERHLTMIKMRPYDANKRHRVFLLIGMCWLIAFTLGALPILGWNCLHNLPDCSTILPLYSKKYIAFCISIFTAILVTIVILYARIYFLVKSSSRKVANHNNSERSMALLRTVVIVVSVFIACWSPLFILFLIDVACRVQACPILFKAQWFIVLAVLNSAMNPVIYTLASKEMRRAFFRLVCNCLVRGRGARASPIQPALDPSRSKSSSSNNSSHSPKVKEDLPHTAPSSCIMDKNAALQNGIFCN
# Sphingosine 1-phosphate receptor 5, sequence (Q9H228 whole entry): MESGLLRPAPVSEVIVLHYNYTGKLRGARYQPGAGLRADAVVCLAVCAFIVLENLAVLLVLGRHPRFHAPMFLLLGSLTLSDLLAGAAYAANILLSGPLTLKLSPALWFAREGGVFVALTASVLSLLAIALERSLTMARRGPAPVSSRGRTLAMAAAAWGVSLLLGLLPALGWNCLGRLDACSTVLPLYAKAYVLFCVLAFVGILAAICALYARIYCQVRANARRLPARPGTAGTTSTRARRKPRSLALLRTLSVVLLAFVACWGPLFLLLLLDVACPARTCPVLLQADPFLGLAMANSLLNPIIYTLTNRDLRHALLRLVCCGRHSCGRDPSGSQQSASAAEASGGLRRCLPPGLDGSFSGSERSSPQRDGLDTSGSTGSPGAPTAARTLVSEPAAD
# Sphingosine 1-phosphate receptor 1 (Mus musculus, UniProt O08530), sequence (O08530 whole entry): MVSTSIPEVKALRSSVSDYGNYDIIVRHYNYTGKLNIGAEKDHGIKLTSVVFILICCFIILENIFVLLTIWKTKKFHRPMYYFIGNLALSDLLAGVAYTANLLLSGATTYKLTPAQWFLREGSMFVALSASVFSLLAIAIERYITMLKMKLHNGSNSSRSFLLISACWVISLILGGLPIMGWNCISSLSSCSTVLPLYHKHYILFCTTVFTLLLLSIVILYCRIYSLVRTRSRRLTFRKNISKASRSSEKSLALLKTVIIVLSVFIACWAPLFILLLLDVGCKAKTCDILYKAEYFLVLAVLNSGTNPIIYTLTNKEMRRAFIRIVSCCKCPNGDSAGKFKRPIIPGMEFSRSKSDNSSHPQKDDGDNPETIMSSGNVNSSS
compound,measurement,setting,value
CN(Cc1cnc2nc(N)nc(N)c2n1)c1ccc(C(=O)N[C@@H](CCC(=O)O)C(=O)O)cc1,Activity,Rattus norvegicus [1],Active
N#Cc1cc(OC(F)(F)F)cc(-c2nc(-c3ccc4[nH]c5c(c4c3)CCC5CC(=O)O)no2)c1 (racemic),EC50,[2],1.1 nM
COc1cc(C#N)cc(-c2nc(-c3ccc4[nH]c5c(c4c3)CCC5CC(=O)O)no2)c1 (racemic),EC50,[2],157 nM
N#Cc1cc(-c2nc(-c3ccc4[nH]c5c(c4c3)CCC5CC(=O)O)no2)ccc1OC(F)(F)F (racemic),EC50,[2],3.2 nM
COc1ccc(-c2nc(-c3ccc4[nH]c5c(c4c3)CCC5CC(=O)O)no2)cc1C#N (racemic),EC50,[2],4.6 nM
CC(C)Oc1ccc(-c2nc(-c3ccc4[nH]c5c(c4c3)CCC5CC(=O)O)no2)cc1C#N (racemic),EC50,[2],7.5 nM
N#Cc1cc(OC(F)(F)F)cc(-c2nc(-c3ccc4c(c3)cc3n4CCC3CC(=O)O)no2)c1 (racemic),EC50,[2],0.25 nM
COc1cc(C#N)cc(-c2nc(-c3ccc4c(c3)cc3n4CCC3CC(=O)O)no2)c1 (racemic),EC50,[2],4.6 nM
O=C(O)CC1CCn2c1cc1cc(-c3noc(-c4cc(C(F)(F)F)cc(C(F)(F)F)c4)n3)ccc12 (racemic),EC50,[2],2.1 nM
N#Cc1cc(-c2nc(-c3ccc4c(c3)cc3n4CCC3CC(=O)O)no2)ccc1OC(F)(F)F (racemic),EC50,[2],0.59 nM
COc1ccc(-c2nc(-c3ccc4c(c3)cc3n4CCC3CC(=O)O)no2)cc1C#N (racemic),EC50,[2],2.9 nM
CC(C)Oc1ccc(-c2nc(-c3ccc4c(c3)cc3n4CCC3CC(=O)O)no2)cc1C#N (racemic),EC50,[2],0.61 nM
"N#Cc1cc(OC(F)(F)F)cc(-c2nc(-c3ccc4[nH]c5c(c4c3)CCC5CC(=O)O)no2)c1 (single isomer, unassigned) [listing 1 of 2 here]",EC50,[3],> 100000 nM
same,half-life,[4],> 1 h
same,Vd,[5],0.734 L/kg
same,Cmax,[6],1400 ng/mL
same,clearance,[7],1.39 mL/min/kg
same,EC50,[8],15 nM
same,half-life,[9],> 1 h
same,EC50,[2],0.75 nM
same,EC50,[10],> 100000 nM
same,EC50,[11],1.8 nM
same,EC50,[12],36 nM
same,bioavailability,[13],32.5%
same,AUC(0-t),[14],11000 ng·h/mL
same,half-life,[15],> 1 h
same,EC50,[16],2.6 nM
same,half-life,[17],5.46 h
same,EC50,[18],462 nM
"N#Cc1cc(OC(F)(F)F)cc(-c2nc(-c3ccc4[nH]c5c(c4c3)CCC5CC(=O)O)no2)c1 (single isomer, unassigned) [listing 2 of 2 here]",Activity,Mus musculus [19],Active
same,Activity,Mus musculus [20],Active
same,Activity,Mus musculus [21],Active
"N#Cc1cc(OC(F)(F)F)cc(-c2nc(-c3ccc4c(c3)cc3n4CCC3CC(=O)O)no2)c1 (single isomer, unassigned; enantiomer 2)",Activity,Mus musculus [22],inactive
same,Activity,Mus musculus [23],Active
same,Activity,Rattus norvegicus [24],Active
same,Activity,Mus musculus [19],Active
same,Activity,Mus musculus [20],Active
same,Activity,Mus musculus [25],Active
same,Activity,Mus musculus [26],Active
same,Activity,Mus musculus [27],Active
N#Cc1cc(OC(F)(F)F)cc(-c2nc(-c3ccc4[nH]c5c(c4c3)CCC5CC(=O)O)no2)c1 (stereo in doubt; 17a),EC50,[3],> 100000 nM
same,EC50,[8],11 nM
same,EC50,[2],1.73 nM
same,EC50,[10],> 100000 nM
same,EC50,[11],1.4 nM
same,EC50,[12],55 nM
same,EC50,[16],8.3 nM
same,EC50,[18],239 nM
N#Cc1cc(OC(F)(F)F)cc(-c2nc(-c3ccc4c(c3)cc3n4CCC3CC(=O)O)no2)c1 (stereo in doubt; 23a),EC50,[3],> 100000 nM
same,EC50,[8],289 nM
same,EC50,[2],0.76 nM
same,EC50,[10],> 100000 nM
same,EC50,[11],3.4 nM
same,EC50,[12],123 nM
same,EC50,[16],5.5 nM
same,EC50,[18],> 100000 nM
CCCCCCCCc1ccc(CCC(N)(CO)CO)cc1 [FINGOLIMOD],Activity,Rattus norvegicus [28],Active
same,Activity,Rattus norvegicus [29],Toxic
same,Activity,Mus musculus [30],Active
